# Experimental data: ChEMBL document CHEMBL4715745, “Synthesis and biological evaluation of novel FK228 analogues as potential isoform selective HDAC inhibitors” (Eur J Med Chem, 2016)
# Legend:
# MKN-1 = experiment: Growth inhibition of human MKN-1 cells measured after 48 hrs by sulforhodamine B assay; type: functional
# Summary of the method: (§1)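 Panel of 39 human cancer cell lines tested at the Japanese Foundation for Cancer Research. Five concentrations per compound, spanning 10⁻¹¹–10⁻⁷ M, 10⁻¹⁰–10⁻⁶ M or 10⁻⁸–10⁻⁴ M, were used to build dose-response curves. GI₅₀ is the concentration giving 50% growth inhibition relative to control.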
# NCI-H522 = experiment: Growth inhibition of human NCI-H522 cells measured after 48 hrs by sulforhodamine B assay; type: functional; summary of the method: as §1
# St-4 = experiment: Growth inhibition of human St-4 cells measured after 48 hrs by sulforhodamine B assay; type: functional; summary of the method: as §1
# [1] = Growth inhibition of human HBC4 cells measured after 48 hrs by sulforhodamine B assay; type: functional; summary of the method: as §1
# SNB-78 = experiment: Growth inhibition of human SNB-78 cells measured after 48 hrs by sulforhodamine B assay; type: functional; summary of the method: as §1
# MKN-7 = experiment: Growth inhibition of human MKN-7 cells measured after 48 hrs by sulforhodamine B assay; type: functional; summary of the method: as §1
# MCF7 = experiment: Growth inhibition of human MCF7 cells measured after 48 hrs by sulforhodamine B assay; type: functional; summary of the method: as §1
# OVCAR-3 = experiment: Growth inhibition of human OVCAR-3 cells measured after 48 hrs by sulforhodamine B assay; type: functional; summary of the method: as §1
# ACHN = experiment: Growth inhibition of human ACHN cells measured after 48 hrs by sulforhodamine B assay; type: functional; summary of the method: as §1
# U-251 = experiment: Growth inhibition of human U-251 cells measured after 48 hrs by sulforhodamine B assay; type: functional; summary of the method: as §1
# OVCAR-8 = experiment: Growth inhibition of human OVCAR-8 cells measured after 48 hrs by sulforhodamine B assay; type: functional; summary of the method: as §1
# OVCAR-4 = experiment: Growth inhibition of human OVCAR-4 cells measured after 48 hrs by sulforhodamine B assay; type: functional; summary of the method: as §1
# SF-268 = experiment: Growth inhibition of human SF-268 cells measured after 48 hrs by sulforhodamine B assay; type: functional; summary of the method: as §1
# MDA-MB-231 = experiment: Growth inhibition of human MDA-MB-231 cells measured after 48 hrs by sulforhodamine B assay; type: functional; summary of the method: as §1
# A549 = experiment: Growth inhibition of human A549 cells measured after 48 hrs by sulforhodamine B assay; type: functional; summary of the method: as §1
# NCI-H23 = experiment: Growth inhibition of human NCI-H23 cells measured after 48 hrs by sulforhodamine B assay; type: functional; summary of the method: as §1
# MKN-28 = experiment: Growth inhibition of human MKN-28 cells measured after 48 hrs by sulforhodamine B assay; type: functional; summary of the method: as §1
# OVCAR-5 = experiment: Growth inhibition of human OVCAR-5 cells measured after 48 hrs by sulforhodamine B assay; type: functional; summary of the method: as §1
# HCT-15 = experiment: Growth inhibition of human HCT-15 cells measured after 48 hrs by sulforhodamine B assay; type: functional; summary of the method: as §1
# HT-29 = experiment: Growth inhibition of human HT-29 cells measured after 48 hrs by sulforhodamine B assay; type: functional; summary of the method: as §1
# HCC 2998 = experiment: Growth inhibition of human HCC 2998 cells measured after 48 hrs by sulforhodamine B assay; type: functional; summary of the method: as §1
# NCI-H226 = experiment: Growth inhibition of human NCI-H226 cells measured after 48 hrs by sulforhodamine B assay; type: functional; summary of the method: as §1
# DMS-273 = experiment: Growth inhibition of human DMS-273 cells measured after 48 hrs by sulforhodamine B assay; type: functional; summary of the method: as §1
# NCI-H460 = experiment: Growth inhibition of human NCI-H460 cells measured after 48 hrs by sulforhodamine B assay; type: functional; summary of the method: as §1
# DU-145 = experiment: Growth inhibition of human DU-145 cells measured after 48 hrs by sulforhodamine B assay; type: functional; summary of the method: as §1
# MKN-45 = experiment: Growth inhibition of human MKN-45 cells measured after 48 hrs by sulforhodamine B assay; type: functional; summary of the method: as §1
# [2] = Selectivity index, ratio of IC50 for mouse HDAC6 expressed in 293T cells to IC50 for human HDAC1 expressed in 293T cells using Ac-KGLGK(Ac)-MCA as substrate incubated for 30 mins in presence of 0.1 mM DTT by fluorescence plate reader assay; conditions: 0.5 h
# Summary of the method: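 Ratio of HDAC6 IC₅₀ to HDAC1 IC₅₀, taken as selectivity for class I HDAC1 over class II HDAC6. Both enzyme assays were run in the presence of 0.1 mM DTT.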
# HCT-116 = experiment: Growth inhibition of human HCT-116 cells measured after 48 hrs by sulforhodamine B assay; type: functional; summary of the method: as §1
# [3] = Growth inhibition of human HBC5 cells measured after 48 hrs by sulforhodamine B assay; type: functional; summary of the method: as §1
# DMS-114 = experiment: Growth inhibition of human DMS-114 cells measured after 48 hrs by sulforhodamine B assay; type: functional; summary of the method: as §1
# [4] = molecular target: T1, Protein deacetylase HDAC6 (Mus musculus, UniProt Q9Z2V5); experiment: Inhibition of mouse HDAC6 expressed in 293T cells using Ac-KGLGK(Ac)-MCA as substrate incubated for 30 mins in presence of 0.1 mM DTT by fluorescence plate reader assay; parameters: species or system HEK293T
# T1 sequence (Q9Z2V5 whole entry): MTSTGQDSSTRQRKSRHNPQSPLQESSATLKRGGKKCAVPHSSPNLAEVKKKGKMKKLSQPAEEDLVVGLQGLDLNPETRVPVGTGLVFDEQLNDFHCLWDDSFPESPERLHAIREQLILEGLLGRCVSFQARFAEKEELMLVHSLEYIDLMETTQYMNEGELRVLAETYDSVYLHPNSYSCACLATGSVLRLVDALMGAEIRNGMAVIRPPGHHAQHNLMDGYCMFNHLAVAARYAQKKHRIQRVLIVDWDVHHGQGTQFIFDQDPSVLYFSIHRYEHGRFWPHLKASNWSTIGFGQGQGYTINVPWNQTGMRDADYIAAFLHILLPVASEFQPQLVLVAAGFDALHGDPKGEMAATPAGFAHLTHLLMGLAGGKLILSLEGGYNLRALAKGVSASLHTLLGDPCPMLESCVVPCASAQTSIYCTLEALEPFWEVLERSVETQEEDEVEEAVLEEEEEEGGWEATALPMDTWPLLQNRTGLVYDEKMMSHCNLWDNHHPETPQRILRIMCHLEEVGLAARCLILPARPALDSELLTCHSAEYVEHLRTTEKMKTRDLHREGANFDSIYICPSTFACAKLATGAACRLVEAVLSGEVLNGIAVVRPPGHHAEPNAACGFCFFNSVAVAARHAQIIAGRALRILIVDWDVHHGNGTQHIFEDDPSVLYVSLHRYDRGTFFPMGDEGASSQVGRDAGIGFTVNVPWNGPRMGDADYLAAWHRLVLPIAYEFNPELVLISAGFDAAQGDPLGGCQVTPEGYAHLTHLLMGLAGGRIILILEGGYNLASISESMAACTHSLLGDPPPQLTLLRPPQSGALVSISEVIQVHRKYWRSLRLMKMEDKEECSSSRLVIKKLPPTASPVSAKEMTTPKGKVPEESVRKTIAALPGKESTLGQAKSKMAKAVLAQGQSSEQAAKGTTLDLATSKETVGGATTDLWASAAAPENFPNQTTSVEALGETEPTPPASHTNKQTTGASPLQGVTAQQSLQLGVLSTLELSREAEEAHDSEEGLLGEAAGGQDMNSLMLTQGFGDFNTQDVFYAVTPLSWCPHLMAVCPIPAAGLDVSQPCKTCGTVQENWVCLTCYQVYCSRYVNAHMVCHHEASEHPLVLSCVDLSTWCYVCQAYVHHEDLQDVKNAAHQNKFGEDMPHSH
# Summary of the method: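 HDAC enzyme assay run in the presence of 0.1 mM dithiothreitol (DTT); IC₅₀ determined.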
# SK-OV-3 = experiment: Growth inhibition of human SK-OV-3 cells measured after 48 hrs by sulforhodamine B assay; type: functional; summary of the method: as §1
# RXF 631 = experiment: Growth inhibition of human RXF 631 cells measured after 48 hrs by sulforhodamine B assay; type: functional; summary of the method: as §1
# LOX IMVI = experiment: Growth inhibition of human LOX IMVI cells measured after 48 hrs by sulforhodamine B assay; type: functional; summary of the method: as §1
# SF-295 = experiment: Growth inhibition of human SF-295 cells measured after 48 hrs by sulforhodamine B assay; type: functional; summary of the method: as §1
# SF-539 = experiment: Growth inhibition of human SF-539 cells measured after 48 hrs by sulforhodamine B assay; type: functional; summary of the method: as §1
# MKN-74 = experiment: Growth inhibition of human MKN-74 cells measured after 48 hrs by sulforhodamine B assay; type: functional; summary of the method: as §1
# [5] = Growth inhibition of human BSY1 cells measured after 48 hrs by sulforhodamine B assay; type: functional; conditions: BSY-1; summary of the method: as §1
# PC-3 = experiment: Growth inhibition of human PC-3 cells measured after 48 hrs by sulforhodamine B assay; type: functional; summary of the method: as §1
# KM12 = experiment: Growth inhibition of human KM12 cells measured after 48 hrs by sulforhodamine B assay; type: functional; summary of the method: as §1
# SNB-75 = experiment: Growth inhibition of human SNB-75 cells measured after 48 hrs by sulforhodamine B assay; type: functional; summary of the method: as §1
# Histone deacetylase 1 = Histone deacetylase 1 (Homo sapiens, UniProt Q13547); experiment: Inhibition of human HDAC1 expressed in 293T cells using Ac-KGLGK(Ac)-MCA as substrate incubated for 30 mins in presence of 0.1 mM DTT by fluorescence plate reader assay; parameters: species or system HEK293T
# Sequence of Histone deacetylase 1 (Q13547 whole entry): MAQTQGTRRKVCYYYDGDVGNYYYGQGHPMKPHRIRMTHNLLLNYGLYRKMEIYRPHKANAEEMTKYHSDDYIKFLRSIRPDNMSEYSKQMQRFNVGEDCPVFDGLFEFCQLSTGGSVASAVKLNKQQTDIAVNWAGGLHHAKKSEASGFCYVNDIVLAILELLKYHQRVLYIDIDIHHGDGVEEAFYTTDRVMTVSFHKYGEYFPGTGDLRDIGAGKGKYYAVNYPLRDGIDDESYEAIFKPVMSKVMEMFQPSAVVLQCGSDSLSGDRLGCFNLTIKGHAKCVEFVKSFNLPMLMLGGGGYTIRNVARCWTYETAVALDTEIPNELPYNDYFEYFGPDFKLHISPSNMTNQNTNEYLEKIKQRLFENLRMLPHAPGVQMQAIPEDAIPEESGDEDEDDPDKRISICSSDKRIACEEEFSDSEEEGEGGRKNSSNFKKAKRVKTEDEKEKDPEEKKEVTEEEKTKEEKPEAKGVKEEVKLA
structure (smiles),measurement,setting,value
C/C=C1\NC(=O)[C@H]2CSSCC/C=C/[C@H](CC(=O)N[C@H](C(C)C)C(=O)N2)OC(=O)CNC1=O,GI50,MKN-1,0.073 µM
same,GI50,NCI-H522,10 nM
same,GI50,St-4,1.1 µM
same,GI50,[1],0.17 µM
same,GI50,SNB-78,10 nM
same,GI50,MKN-7,0.38 µM
same,GI50,MCF7,0.19 µM
same,GI50,OVCAR-3,0.064 µM
same,GI50,ACHN,0.46 µM
same,GI50,U-251,0.12 µM
same,GI50,OVCAR-8,0.054 µM
same,GI50,OVCAR-4,0.27 µM
same,GI50,SF-268,0.11 µM
same,GI50,MDA-MB-231,0.053 µM
same,GI50,A549,0.052 µM
same,GI50,NCI-H23,0.13 µM
same,GI50,MKN-28,1.4 µM
same,GI50,OVCAR-5,49 nM
same,GI50,HCT-15,20 µM
same,GI50,HT-29,42 nM
same,GI50,HCC 2998,0.032 µM
same,GI50,NCI-H226,0.41 µM
same,GI50,DMS-273,0.23 µM
same,GI50,NCI-H460,0.056 µM
same,GI50,DU-145,39 nM
same,GI50,MKN-45,1.9 µM
same,Ratio IC50,[2],182
same,GI50,HCT-116,26 nM
same,GI50,[3],0.63 µM
same,GI50,DMS-114,43 nM
same,IC50,[4],859 nM
same,GI50,SK-OV-3,0.063 µM
same,GI50,RXF 631,0.23 µM
same,GI50,LOX IMVI,25 nM
same,GI50,SF-295,0.28 µM
same,GI50,SF-539,10 nM
same,GI50,MKN-74,0.1 µM
same,GI50,[5],0.2 µM
same,GI50,PC-3,0.17 µM
same,GI50,KM12,0.045 µM
same,GI50,SNB-75,10 nM
same,IC50,Histone deacetylase 1,4.7 nM
CC(C)[C@H]1NC(=O)C[C@H]2/C=C/CCSSC[C@@H](NC1=O)C(=O)NCC(=O)NCC(=O)O2,GI50,MKN-1,12 µM
same,GI50,NCI-H522,680 nM
same,GI50,St-4,81 µM
same,GI50,[1],13 µM
same,GI50,SNB-78,610 nM
same,GI50,MKN-7,47 µM
same,GI50,MCF7,33 µM
same,GI50,OVCAR-3,13 µM
same,GI50,ACHN,43 µM
same,GI50,U-251,17 µM
same,GI50,OVCAR-8,18 µM
same,GI50,OVCAR-4,46 µM
same,GI50,SF-268,12 µM
same,GI50,MDA-MB-231,9.2 µM
same,GI50,A549,10 µM
same,GI50,NCI-H23,36 µM
same,GI50,MKN-28,95 µM
same,GI50,OVCAR-5,3100 nM
same,GI50,HCT-15,100 µM
same,GI50,HT-29,2700 nM
same,GI50,HCC 2998,13 µM
same,GI50,NCI-H226,61 µM
same,GI50,DMS-273,47 µM
same,GI50,NCI-H460,15 µM
same,GI50,DU-145,5400 nM
same,GI50,MKN-45,100 µM
same,Ratio IC50,[2],14
same,GI50,HCT-116,2500 nM
same,GI50,[3],39 µM
same,GI50,DMS-114,5200 nM
same,IC50,[4],1320 nM
same,GI50,SK-OV-3,12 µM
same,GI50,RXF 631,91 µM
same,GI50,LOX IMVI,2900 nM
same,GI50,SF-295,40 µM
same,GI50,SF-539,3300 nM
same,GI50,MKN-74,16 µM
same,GI50,[5],18 µM
same,GI50,PC-3,11 µM
same,GI50,KM12,12 µM
same,GI50,SNB-75,950 nM
same,IC50,Histone deacetylase 1,92.4 nM
